A selection: hits, their analogues and other compounds. The true share with any hit is near 4.9%.
PHOSPHO1 block: PubChem AID 1565; Phosphoethanolamine/phosphocholine phosphatase (Homo sapiens), Q8TCT1; recombinant PHOSPHO1, absorbance phosphatase assay; inhibition, % at 13.3 µM; 290,000 tested, 1.1% active; in the data active means inhibition above about 60%
Target sequence (Q8TCT1 whole entry, looked up): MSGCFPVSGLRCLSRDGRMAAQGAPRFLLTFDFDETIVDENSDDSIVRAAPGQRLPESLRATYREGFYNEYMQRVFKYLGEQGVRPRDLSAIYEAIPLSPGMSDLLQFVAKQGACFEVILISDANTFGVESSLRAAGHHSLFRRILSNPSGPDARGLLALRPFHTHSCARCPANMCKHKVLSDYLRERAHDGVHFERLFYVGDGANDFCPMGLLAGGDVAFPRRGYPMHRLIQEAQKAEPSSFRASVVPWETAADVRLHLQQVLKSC
HSF1 inh: HSF1 inhibitors in luciferase reporter cells, primary screen, cell-based, NIH3T3, luminescence; NIH3T3-HGL HSE-luciferase, MG132-induced, luminescence 8 h; stronger effect = lower value; activity change, negative = inhibition, % at 7.5 µM (by protocol); 300,000 tested, 0.77% active;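 active means more than half of replicate wells show activity change below -50%, luminescence cut by over half; inconclusive means some wells, but at most half, below -50%; inactive means no replicate well below -50%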;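 further: luciferase reports HSF-1 transcriptional activity via heat shock element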
CHT PAM: CHT positive allosteric modulators, primary screen, cell-based, membrane potential dye, choline EC20; CHT-expressing cells; stronger effect = higher value; LV-AA mutant CHT in HEK293 cells; B-score at 10 µM; 310,000 tested, 0.49% active;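 active means initial fluorescence not abnormally high and integrated response B-score, plate-corrected, over 3 SD above library mean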
Lipid droplet: inhibitors of hepatocyte lipid droplet formation, primary screen, imaging, high-throughput imaging, BODIPY stain; AML12 mouse hepatocytes, oleate lipid droplets; inhibition, % at 6.5 µM; 240,000 tested, 0.4% active;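 active means lipid droplet intensity inhibited by at least 50%, with more than 500 cells counted; inconclusive means wells with under 300 cells, treated as cytotoxic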
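Material – AML12 mouse liver cells · Also added – oleate loading, 100 µM · Compound dosing – 6.5 µM single-point dosing · Times – overnight treatment with compound plus oleate · Measured by – fluorescence imaging, 20x objective, two fields per well · Read-out – percent inhibition of filter-corrected integrated lipid droplet intensity per well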
CHT inh: inhibitors of human choline transporter CHT; High affinity choline transporter 1 (Homo sapiens), Q9GZV3; CHT-expressing cells, membrane potential dye, choline response; stronger effect = lower value; B-score at 10 µM; 310,000 tested, 0.86% active;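 active means B-score over 3 SD under the library average, and starting fluorescence ratio not unusually high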;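 further: choline stimulus applied at its EC90 after an EC20 pre-addition; B-score computed on integrated fluorescence ratio after choline addition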
HSF-1 act: HSF-1 activators, primary screen, NIH3T3-HGL cells, MG132 stress, luminescence, single point. NIH3T3-HGL HSF-1 luciferase reporter, 8 h; 100% = twice DMSO control signal. activation, % at 9 µM. 300,000 tested, 1.7% active. AID 504408, 2011;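 active means mean replicate activation of at least 50% with a set share of replicates each reaching 50%; inconclusive means only one of those two conditions met; inactive means mean below 50% and too few replicates reaching it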
Each line names hits and unclear results; the compound was inactive in the other large screens.

CCC(C)NC(=O)Cc1c(OC)ccc2cc(Br)ccc12 (stereo not given)	HSF-1 act 62
CC1CCN(c2ccc(C=O)o2)CC1	HSF-1 act 57.9
CCOC(=O)/C(=N\Nc1ccc(OC)cc1)c1csc(Nc2ccccc2)n1	PHOSPHO1 block 90
CCOC(=O)c1c(NC(C)=O)sc2c(O)c(Br)cc(Br)c12	HSF-1 act 52
Cn1nc(C(F)(F)F)c(-c2ccccc2)c1NC(=O)CCC(=O)O	none
COc1ccc(/C=C2\CN(Cc3ccccc3)C/C(=C\c3ccc(OC)c(O)c3)C2=O)cc1O	HSF-1 act 91
COc1ccc(N2CCN(CC(=O)Nc3nc4c(s3)CC(C)CC4)CC2)cc1 (stereo not given)	none (no result: Lipid droplet)
Cc1ccc(-c2cc(C(=O)Nc3cc(C)ccc3O)no2)cc1	none
COc1ccc(CCN2CC(C(=O)NCc3ccco3)CC2=O)cc1OC (stereo not given)	none
CC(=O)c1ccc(NC(=O)CN2C(=O)COc3ccc(Cl)cc32)cc1	none (no result: Lipid droplet)
COc1ccc2cc3cc(C(=O)NCCN4CCc5ccccc5C4)sc3nc2c1	HSF-1 act 73.7
O=C(/C=C/c1ccccc1)NC(=S)NNC(=O)Cc1cccs1	none
N#CCSc1nnc(C2CCCCC2)n1-c1ccccc1	none (no result: Lipid droplet)
COC(=O)CCC(=O)N1CCOCCOCCOCC1	none
Cc1cc(NC(=O)CCN2C(=O)/C(=C/c3ccccc3Cl)SC2=S)no1	HSF-1 act 54.4
O=C(NC12CC3CC(CC(C3)C1)C2)c1cc([N+](=O)[O-])ccc1Cl	none
CC1(C)CC(=O)C2=C(C1)Nc1ccccc1NC2c1ccc(F)cc1 (stereo not given)	none
O=C(O)c1ccccc1C(=O)Nc1ccc(Br)c2cccnc12	HSF-1 act 51
CCCn1c(NCc2cccc(OC)c2O)nc2ccccc21	HSF-1 act 62
CCCCn1cnc2c1c(=O)n(C)c(=O)n2C	none
CSCC[C@H](NC(=O)OC(C)(C)C)c1nnc(SCc2cccc(F)c2)o1	PHOSPHO1 block 74 (no result: Lipid droplet)
COC(=O)c1ccc(C)c(NC(=O)c2ccc(Cn3cc([N+](=O)[O-])cn3)o2)c1	HSF-1 act 60
Cc1noc(C)c1COc1ccc(C(=O)OCC(=O)Nc2c(C)n(C)n(-c3ccccc3)c2=O)cc1	HSF1 inh -55.7
COc1ccccc1-n1c(=O)oc2ccc(Cl)cc2c1=O	CHT inh -8.53 (no result: HSF1 inh, HSF-1 act)
O=C(CN1CCc2cc3c(cc2C1)OCCCO3)Nc1cccc([N+](=O)[O-])c1	none
COc1cccc2[nH]c3c(N4CCc5ccccc5C4)ncnc3c12	HSF-1 act 59.9
Cc1csc(-c2cnn(-c3ccccc3)c2NC(=O)c2ccccc2)n1	none (no result: Lipid droplet)
O=C(CCl)N1CCN2C(=O)c3ccccc3C12c1ccc(Cl)cc1 (stereo not given)	HSF-1 act 76.5
CC(C)c1ccc2oc(=O)cc(CN3CCCCC3)c2c1	HSF1 inh -54
O=[N+]([O-])c1cc(-c2ccc(/C=N/n3cnnc3)o2)ccc1Cl	CHT PAM 6.5
CC(C)(C)c1ccc(C(=O)Nc2cccc3c(=O)[nH][nH]c(=O)c23)cc1	HSF1 inh -61
O=C(CCN1C(=O)/C(=C\c2ccccc2Cl)SC1=S)N1CCN(c2ccccc2)CC1	none (no result: Lipid droplet)
Cc1ccc(/C=C2\SC(=S)N(Cc3ccccc3)C2=O)o1	PHOSPHO1 block 67 (no result: HSF1 inh, Lipid droplet, HSF-1 act)
Cc1ccc(-c2csc(NC(=O)CCNC(=O)c3ccc(Cl)cc3)n2)cc1	none
O=C(O)CN1C(=O)/C(=C\c2cc([N+](=O)[O-])ccc2OCc2ccccc2Cl)SC1=S	CHT inh -6.2
CCNC(=O)C1=C(O)c2sccc2N(C)S1(=O)=O	none
C=CCNC(=O)N1CCCC(C(=O)c2cccc(Cl)c2)C1 (stereo not given)	none
CCOC(=O)c1ccc(NC(=O)CN2CCN(C(=O)c3ccco3)CC2)cc1	PHOSPHO1 block 75
CC(C)(C)c1ccc(C(=O)NCCOc2ccccc2F)cc1	HSF1 inh -71
Fc1ccc(-n2cc(-c3ccccc3)c3c(N4CCOCC4)ncnc32)cc1	HSF1 inh -52
O=C(NC(=C(Cl)Cl)S(=O)(=O)c1ccc(Cl)cc1)c1ccccc1	HSF-1 act 67
N/C(=N\OC(=O)CCC1CCCC1)c1ccccc1	none
COc1ccc(S(=O)(=O)N2CCOCC2)cc1NC(=O)CSc1n[nH]c(=O)n1C1CC1	none
Cc1[nH]nc(-c2ccc(O)c(C)c2O)c1-c1cnn(-c2ccccc2)c1	HSF-1 act 67
CCC(=O)Nc1nc(C)c(-c2csc(Nc3ccc(C(=O)O)cc3)n2)s1	none (no result: CHT PAM, CHT inh)
CCOc1ccc(-c2nnc(-c3ccncc3)o2)cc1	HSF-1 act 52 (no result: Lipid droplet)
O=C(CSc1nc2ccccc2[nH]1)NCc1ccc(F)cc1	none
N/C(=N\OC(=O)c1ccccc1)c1ccccn1	HSF1 inh -64.8
CCOC(=O)c1c2c(n(Cc3ccccc3)c1C)C(=O)C(=O)c1ccccc1-2	HSF1 inh 99, HSF-1 act 99 (no result: PHOSPHO1 block, CHT PAM, Lipid droplet, CHT inh)
COc1ccc(CC(=O)NNC(=O)c2cc(C)oc2C)cc1OC	none (no result: PHOSPHO1 block, Lipid droplet)
O=c1[nH]c(C2CCN(S(=O)(=O)c3cccc([N+](=O)[O-])c3)CC2)nc2c1nnn2Cc1ccccc1	HSF-1 act 61
O=C(O)CC(NC(=O)C1CCCCC1)c1ccc(OC2CCCC2)cc1 (stereo not given)	none
COc1cc(C(=O)O/N=C(\N)c2ccccn2)cc(OC)c1OC	none
COc1ccccc1Nc1nc(-c2sc(NC(=O)c3cccc(Cl)c3)nc2C)cs1	none (no result: Lipid droplet)
Cn1c(=O)c2c(nc(SCCN3CCOCC3)n2Cc2ccc(F)cc2)n(C)c1=O	none (no result: Lipid droplet)
Cc1[nH]c(=O)cc2ccccc12	PHOSPHO1 block 94 (no result: Lipid droplet)
CCCNC(=S)N1CCN(Cc2ccc3c(c2)OCO3)CC1	none
CCCC[n+]1c(C)sc2ccc(C)cc21	none
CCOC(=O)c1c(NC(=S)N2CCCCC2)sc2c1CCN(C(=O)OCC)C2	HSF-1 act 121
CCC(O)CNC(=O)CCc1nnc(C2(c3ccc(Cl)cc3)CCC2)o1 (stereo not given)	PHOSPHO1 block 60
O=C(Oc1ccccc1Cl)c1ccc(-n2cncn2)nc1	HSF1 inh -89 (no result: Lipid droplet)
COC(=O)C(NNc1ccccc1)(NC(=O)c1ccc(F)cc1)C(F)(F)F (stereo not given)	PHOSPHO1 block 92 (no result: Lipid droplet)
CS(=O)(=O)c1ccc(Cl)c(NC(=O)CSc2nncn2-c2ccccc2)c1	none
O=S(=O)(c1ccc(Cl)c(NC(=S)N/N=C/c2ccc(O)cc2)c1)N1CCOCC1	HSF-1 act 56.1
O=C(O)c1ccccc1-c1nc2ccccc2[nH]1	HSF-1 act 60
Cc1ccc(S(=O)(=O)N(C)C)cc1NC(=O)COC(=O)Cc1n[nH]c(=O)c2ccccc12	none
CCCCCn1c(N2CCCC2)nc2c1c(=O)n(C)c(=O)n2C	none
Nc1nc(SCC(=O)Nc2cc(-c3ccccc3)nn2-c2ccccc2)n[nH]1	none (no result: HSF1 inh, HSF-1 act)

Screening data from PubChem.
